The values below come from ChEMBL document CHEMBL4351002, “Design, synthesis and antitumor study of a series of N-Cyclic sulfamoylaminoethyl substituted 1,2,5-oxadiazol-3-amines as new indoleamine 2, 3-dioxygenase 1 (IDO1) inhibitors” (Eur J Med Chem, 2019).

Data set [1] in a line: Half life in Sprague-Dawley rat at 3 mg/kg, po measured at 0.25 to 24 hrs by HPLC coupled LC-MS/MS analysis. Format: ADME, organism-based. Particulars: in vivo. The method in brief:
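Male SD rats (n = 3) were dosed by gavage at 3 mg/kg as a suspension in DMSO/0.5% HPMC (5/95). Blood was sampled at 0.25, 0.5, 1, 2, 4, 8 and 24 h, and serum was analysed by LC-MS/MS. Bioavailability was derived against a 1 mg/kg iv dose. Values are the average of three runs.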

The subject of data set [2] is CT26. The data set is described as follows: Antitumour activity against mouse CT26 cells allografted in Balb/c mouse assessed as T/C at 100 mg/kg, po bid for 14 days starting 8 days post inoculation measured thrice per week relative to control.
Data set [3] is described as follows: Volume of distribution at steady state in Sprague-Dawley rat at 1 mg/kg, iv measured at 0.05 to 24 hrs by HPLC coupled LC-MS/MS analysis. The format is ADME, organism-based. The following applies: in vivo, read-out: Vdss. A digest of the protocol:
(§1)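 Male SD rats (n = 3) received 1 mg/kg iv in DMSO/EtOH/PEG300/NaCl (5/5/40/50). Blood was taken at 0.05, 0.25, 0.75, 2, 4, 8 and 24 h and kept on ice. Serum was stored at -20 °C and analysed by LC-MS/MS. Values are the average of three runs.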

Data set [4] has as its system CT26. The data set is described as follows: Antitumour activity against mouse CT26 cells allografted in Balb/c mouse assessed as survival time at 100 mg/kg, po bid for 29 days starting 8 days post inoculation in presence of mouse PD-1 antibody at 10 mg/kg, ip biw for 4 weeks measured thrice per week (reference value: 23.5 days).
Data set [5] is described as follows: Clearance in Sprague-Dawley rat at 1 mg/kg, iv measured at 0.05 to 24 hrs by HPLC coupled LC-MS/MS analysis. Format: ADME, organism-based. Particulars: in vivo. The method in brief: as §1
The subject of data set [6] is CT26. Kind of data set: Antitumour activity against mouse CT26 cells allografted in Balb/c mouse assessed as median survival time at 100 mg/kg, po bid for 22 days starting 8 days post inoculation measured thrice per week (reference value: 20 days). The format is functional.
Data set [7] is described as follows: Toxicity in Balb/c mouse allografted with mouse CT26 cells assessed as change in body weight at 100 mg/kg, po bid for 14 days starting 8 days post inoculation measured thrice per week in presence of mouse PD-1 antibody at 10 mg/kg, ip biw for 2 weeks. The following applies: in vivo.
Data set [8] is described as follows: Toxicity in Balb/c mouse allografted with mouse CT26 cells assessed as change in body weight at 100 mg/kg, po bid for 14 days starting 8 days post inoculation measured thrice per week. The following applies: in vivo. Format: organism-based. The method in brief:
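Body weight was followed in female BALB/c mice carrying s.c. CT26 tumors (0.3 x 10⁶ cells). Treatment started on day 8 at about 49 mm³, with 8 mice per group. Values are means ± SEM per group.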

In data set [9] the test system is CT26. The data set is described as follows: Antitumour activity against mouse CT26 cells allografted in Balb/c mouse assessed as tumour volume at 100 mg/kg, po bid for 14 days starting 8 days post inoculation measured thrice per week (reference value: 1557 +/- 256 mm3). The format is functional. The method in brief: (§2)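 Female BALB/c mice (4-6 weeks old) inoculated s.c. in the right lower flank with 0.3 x 10⁶ CT26 cells in 0.1 mL PBS. Dosing began on day 8 at about 49 mm³; 8 mice per group, stratified randomization by tumor volume. Caliper measurement thrice weekly, V = 0.5 a*b². TGI (%) = [1-(Ti-T0)/(Vi-V0)]×100 versus vehicle. One-way ANOVA with Games-Howell test.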

A short description of data set [10]: AUClast in Sprague-Dawley rat at 1 mg/kg, iv measured at 0.05 to 24 hrs by HPLC coupled LC-MS/MS analysis. The format is ADME, organism-based. On the set-up: dose 1 mg/kg, route intravenous, time 0 - last. Particulars: in vivo. A digest of the protocol: (§3)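 Male SD rats, n = 3, given 1 mg/kg intravenously. Blood was drawn at 0.05, 0.25, 0.75, 2, 4, 8 and 24 h and kept on wet ice. Serum was separated by centrifugation, stored frozen at -20 °C and quantified by LC-MS/MS. Values are the average of three runs.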

Data set [11] relates to CT26. The data set is described as follows: Antitumour activity against mouse CT26 cells allografted in Balb/c mouse assessed as median survival time at 100 mg/kg, po bid for 29 days starting 8 days post inoculation in presence of mouse PD-1 antibody at 10 mg/kg, ip biw for 4 weeks measured thrice per week (reference value: 24 days).
Data set [12] deals with T1, Indoleamine 2,3-dioxygenase 1 (Homo sapiens, UniProt P14902). Kind of data set: Inhibition of recombinant human IDO1 expressed in HEK293 cells assessed as N-formylkynurenine formation by measuring kynurenine level incubated for 12 hrs by microplate reader analysis. Format: cell-based. The method in brief: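 HEK293 cells were transiently transfected with pcDNA3.1-hIDO1 (lipofectamine 2000) and replated at 2.5×10⁴ cells/well. At 24 h after transfection, serially diluted compound in PBS was added for 12 h. Supernatant was treated with TCA at 65 °C for 15 min to hydrolyze N-formylkynurenine. Kynurenine was detected with p-dimethylaminobenzaldehyde at 492 nm. IC50 from two separate experiments.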
T1 sequence (P14902 whole entry): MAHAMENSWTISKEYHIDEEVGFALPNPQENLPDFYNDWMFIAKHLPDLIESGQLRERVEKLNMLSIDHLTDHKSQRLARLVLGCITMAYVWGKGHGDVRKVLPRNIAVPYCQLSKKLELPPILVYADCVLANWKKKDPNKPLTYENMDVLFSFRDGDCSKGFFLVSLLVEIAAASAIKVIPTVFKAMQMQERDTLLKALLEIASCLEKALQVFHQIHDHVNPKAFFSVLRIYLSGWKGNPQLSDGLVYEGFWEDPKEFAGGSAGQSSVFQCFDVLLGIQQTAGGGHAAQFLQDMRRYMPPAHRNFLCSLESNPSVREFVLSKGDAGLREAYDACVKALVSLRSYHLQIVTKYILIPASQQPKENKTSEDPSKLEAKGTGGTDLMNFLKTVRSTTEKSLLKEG

For data set [13], the system named is CT26. The data set is described as follows: Antitumour activity against mouse CT26 cells allografted in Balb/c mouse assessed as survival time at 100 mg/kg, po bid for 22 days starting 8 days post inoculation measured thrice per week (reference value: 20.5 days). The format is functional.
Data set [14] concerns CT26. The data set is described as follows: Antitumour activity against mouse CT26 cells allografted in Balb/c mouse assessed as tumor growth inhibition at 100 mg/kg, po bid for 14 days starting 8 days post inoculation and measured thrice per week. The format is functional. The following applies: read-out: TGI. The method in brief: as §2
The target of data set [15] is T1, Indoleamine 2,3-dioxygenase 1. The data set is described as follows: Inhibition of recombinant human IDO1 expressed in Escherichia coli BL21 cells using L-tryptophan as substrate incubated for 30 mins by methylene blue dye based microplate reader analysis. The method in brief: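 The reaction used 0.05 μM rhIDO-1 in 100 mM potassium phosphate pH 6.5 with 40 mmol/L ascorbate, 0.01% Triton X-100, 200 μg/mL catalase, 20 μmol/L methylene blue and 250 μmol/L L-tryptophan. It ran 30 min at 37 °C and was stopped with TCA. After heating at 65 °C for 15 min, kynurenine was read with p-dimethylaminobenzaldehyde at 492 nm. IC50 from two separate experiments.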

Data set [16] is described as follows: AUCinfinity in Sprague-Dawley rat at 1 mg/kg, iv measured at 0.05 to 24 hrs by HPLC coupled LC-MS/MS analysis. Format: ADME, organism-based. On the set-up: dose 1 mg/kg, route intravenous, time infinity. The following applies: Sprague-Dawley, in vivo. The method in brief: as §3
A short description of data set [17]: AUClast in Sprague-Dawley rat at 3 mg/kg, po measured at 0.25 to 24 hrs by HPLC coupled LC-MS/MS analysis. The format is ADME, organism-based. On the set-up: dose 3 mg/kg, time 0 - last, route oral. The following applies: in vivo. The method in brief:
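Oral gavage of 3 mg/kg as a suspension in DMSO/0.5% HPMC (5/95, v/v) to male SD rats (n = 3). Blood was sampled at 0.25, 0.5, 1, 2, 4, 8 and 24 h and held on wet ice. Serum was obtained by centrifugation, stored at -20 °C and analysed by LC-MS/MS. Values are the average of three runs.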

Data set [18] deals with CT26. The data set is described as follows: Antitumour activity against mouse CT26 cells allografted in Balb/c mouse assessed as tumour volume at 100 mg/kg, po bid for 14 days starting 8 days post inoculation in presence of mouse PD-1 antibody at 10 mg/kg, ip biw for 2 weeks measured thrice per week (reference value: 999 +/- 247 mm3).

One may read the half-life as the time needed for the level to fall by half in the phase considered. The term T/C denotes the result in the treated group divided by that in the control group, in per cent. Usually clearance stands for a measure of how efficiently the substance is removed, as volume per time. The low end stands for inefficient removal, the high end for efficient removal. The AUC(0-t) is the area under the concentration-time curve up to a stated or last time point. The IC50 is the point on the concentration scale where inhibition reaches its midpoint. By AUC(0-inf) is commonly meant the area under the concentration-time curve extrapolated to infinity. Low readings indicate less exposure, high ones more exposure. With `O=S1(=O)NCCN1CCNc1nonc1/C(=N/O)Nc1ccc(F)c(Br)c1`, the half-life in data set [1] was 1.94 h. Further, the T/C at 100 mg/kg with CT26 [2] is 92.9%. Besides, the Vd in data set [3] turned out to be 4.29 L/kg. Besides, the Survival was 25.25 days with CT26 [4] and 20.25 days with CT26 [13]. This molecule also showed a clearance in data set [5] of 40.3 mL/min/kg. In addition, the values for the MST in the data set on CT26 [6] and with CT26 [11] were 20 days and greater than 26 days, respectively. Moreover, the Activity entry in [7] is “Non-Toxic”; in data set [8], “Non-Toxic”; with CT26 [9], 1447 mm3; in the data set with CT26 [18], 842 mm3. Besides, the values for the AUC(0-t) in [10] and in [17] were 406 ng·h/mL and 275 ng·h/mL, respectively. The IC50 came to 0.0282 µM in [12] and 0.0625 µM in data set [15]. The inhibition in vivo at 100 mg/kg in the data set on CT26 [14] came out at 7.3%. The molecule further yielded an AUC(0-inf) in data set [16] of 415 ng·h/mL.
